Bioassay records (PubChem)
Insulin prom up – MIN6 insulin promoter up-regulation. z-score at 5 µM. MIN6 insulin promoter-GFP reporter, high-content imaging; hits give high values. actives 0.3% (n = 190,000);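 active = z-score above 3 at 5 µM with at least 500 cells counted in the well; inconclusive = wells under 500 cells, flagged as cytotoxic or low count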
ABCG2 inh – blocks JC-1 efflux by human ABCG2 transporter; IgMXP3 cells, flow cytometry; actives 0.1% (n = 190,000); AID 1325; inhibition, % at 6.6 µM;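 active = inhibition above 80%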
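Test system: ABCG2 IgMXP3 and barcoded ABCB1 CCRF-Adr cell mix; Schedule: cells with compound and JC-1, 10 min at 25 °C, rotating, no wash; Technique: flow cytometry of retained JC-1 fluorescence; Measure: % inhibition of efflux relative to nicardipine and DMSO; Controls: nicardipine high and DMSO low controls.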
sdo1 growth – compounds rescuing growth of sdo1-depleted yeast, bone marrow failure model; z-score at 10 µM; actives 0.21% (n = 140,000); S. cerevisiae sdo1-depleted JHY4D growth rescue, OD600 30 h; hits give high values; pdr5 snq2 efflux-pump mutant strain;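 active = z-score above 3 at both the 24 hr and the 30 hr optical density reads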
Autophagy mod – autophagy modulation, high-content screen. MEF GFP-LC3 puncta imaging; test concentration mostly 10 µM. calls only at 10 µM (by protocol). actives 0.98% (n = 190,000). AID 463193;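 active = percentage of spot-positive cells more than 3 SD above its plate mean, without a fluorescence outlier flag or 80% toxicity; inconclusive = no clear call, values can overlap the other calls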
ROMK mod – human ROMK K+ channel modulation, primary screen. Tet-inducible ROMK, thallium flux fluorescence; actives lie on both sides. B-score at 10 µM. actives 2% (n = 130,000);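 active = signal ratio slope over the read window, or its plate-corrected B-score, at least 3 SD from the plate mean, either direction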;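 note: B-score of the F/F0 ratio slope over 7 to 12 s after thallium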
ABCB1 block – blocks JC-1 efflux by human ABCB1 transporter | P08183 | CCRF-Adr cells, flow cytometry | inhibition, % at 6.6 µM | actives 0.067% (n = 190,000); in the data active = inhibition above about 40%;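 note: higher value means more JC-1 retained so stronger ABCB1 efflux block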
ROMK retest – confirmation of human ROMK potassium channel modulators; actives 54% (n = 3,000); shares compounds with ROMK mod; normalized thallium flux (F/F0 slope) at 10 µM; ROMK thallium flux, fluorescence ratio; hits give low values; AID 1917;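 active = Flux at 10 µM at least 3 SD below or above vehicle control mean in one or both replicates; inconclusive = no clear call, values can overlap the other calls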
Hits are given with their value; - = inactive; ? = inconclusive; . = not tested or not shown; + = active, no number. A selection: hits, their analogues and other compounds. The true share with any hit is near 2.3%.

SMILES | Insulin prom up | ABCG2 inh | sdo1 growth | Autophagy mod | ROMK mod | ABCB1 block | ROMK retest
COc1cccc(NC(=O)C2CCCN(S(=O)(=O)c3cccc4nonc34)C2)c1 (stereo not drawn) | - | - | . | - | - | - | .
CCOC(CNc1ncnc2c1cnn2C)OCC | - | - | . | - | . | - | .
CNC(=O)CCCc1nc(-c2ccccc2Cl)no1 | - | - | - | - | 3.1 | - | -
CCCNC(=O)c1csc2c1CCCCC2 | - | - | - | - | - | - | .
CCC(=O)N1CCc2cc(S(=O)(=O)N3CCN(c4ccccn4)CC3)ccc21 | - | - | - | - | 3.57 | - | -
c1csc(CNc2ncnc3sccc23)c1 | . | . | . | - | -2.92 | . | 0.0663
COc1ccc(OC)c(C2CC(c3c(-c4ccccc4)c4cc(Cl)ccc4[nH]c3=O)=NN2S(C)(=O)=O)c1 (stereo not drawn) | - | - | - | - | . | - | ?
O=C(N/N=C/c1c(O)n(-c2ccccc2Cl)c(=O)c2ccccc12)c1cccnc1 | - | - | . | - | -3.56 | - | 0.0578
CCN1CCN(Cc2c(O)ccc3c2O/C(=C\c2ccc(C)cc2)C3=O)CC1 | - | - | . | - | -5.67 | - | 0.0402
COc1ccc(N/N=C(C)/C(=N/O)C(=O)Nc2ccccc2)cc1 | - | - | . | - | - | - | .
O=C(COC(=O)c1c2c(nc3ccccc13)CCN(Cc1ccccc1)C2)Nc1c(F)cccc1F | - | - | - | ? | - | - | .
COc1cccc(C(=O)Oc2cc3c4c(c2)C(C)=CC(C)(C)N4C(=O)C3=O)c1 | . | - | - | - | . | - | .
COc1cccc2cc(C(=O)c3ccc([N+](=O)[O-])cc3)oc12 | - | - | . | - | - | - | .
Cc1cc(C)c2nc(NCCCNC(=S)NCCCN(C)C)c(C#N)cc2c1 | - | - | . | - | - | - | .
O=C(O)Cc1sc(N/N=C\c2ccncc2)nc1-c1ccccc1 | - | . | . | . | - | . | .
O=C(CNc1ccc(Cl)cc1)c1ccc(Br)cc1 | - | - | . | - | 2.69 | - | -
O=C(NNC1=NC2(CCCC2)Cc2ccccc21)c1ccncc1 | . | - | . | - | - | - | .
Cc1ccc(C)c(NC(=O)c2ccc(S(=O)(=O)C(F)F)cc2)c1 | - | - | - | - | . | - | .
CCOC(=O)c1cnn(-c2ccc(Cl)cc2)c1C1CCN(C(=O)OC(C)(C)C)CC1 | - | - | - | - | - | - | .
CCc1ccc(/C=C2\Oc3c(ccc(O)c3CN3CCN(C)CC3)C2=O)cc1 | - | . | . | . | -8.13 | . | 0.0461
CCN(CC)C(=O)c1ccc2c3c(cccc13)C(=O)N(CCc1ccc(OC)c(OC)c1)C2=O | - | - | - | - | . | - | .
COc1ccc(NC(=S)N/N=C/c2cccn2Cc2ccccc2F)cc1 | - | - | . | - | - | - | .
COc1cc2c3c(c1)C(C)CC(C)(C)N3C(=O)C2=O (stereo not drawn) | - | - | . | - | 3.4 | - | -
CCOc1cc(-c2cc(-c3ccccc3)nc(N)c2C#N)ccc1O | . | - | - | - | - | - | .
N#CC1=C(N)N(c2ccccc2)C(c2ccccc2)C1(C#N)C#N (stereo not drawn) | - | - | - | - | -3 | - | 0.055
SMILES | Insulin prom up | ABCG2 inh | sdo1 growth | Autophagy mod | ROMK mod | ABCB1 block | ROMK retest
O=c1[nH]c2ccccc2nc1/C=C/c1ccc(Cl)cc1 | - | - | . | - | - | - | .
CC1=NNC(=O)C1C(c1ccc(Cl)cc1)C(C#N)C#N (stereo not drawn) | - | . | . | . | - | . | .
Oc1ccccc1Nc1nc(NCC2CCCO2)c2ccccc2n1 (stereo not drawn) | - | - | - | - | - | - | .
COc1c(C)cc(S(=O)(=O)NC2CC(C)(C)NC(C)(C)C2)c(C)c1C | . | - | - | - | . | - | .
CC1=C(C(=O)OCC(C)C)C2(O)C(=O)c3ccccc3C2(O)N1 (stereo not drawn) | - | - | - | - | - | - | .
COCCn1nnnc1C(c1cc(OC)ccc1OC)N1CCc2ccccc2C1 (stereo not drawn) | - | - | - | - | -2.05 | - | -
Cc1cc(N2CCOCC2)ccc1/C=C1\NC(=O)N(CC(=O)Nc2ccccc2C)C1=O | - | - | - | - | 0.75 | - | ?
CC1(C(=O)NCCCN2CCOCC2)Oc2cccnc2NC1=O (stereo not drawn) | - | - | . | - | - | - | .
O=[N+]([O-])c1ccc(CN2CCOCCOCCN(Cc3ccc([N+](=O)[O-])cc3)CCOCC2)cc1 | - | - | - | - | -9.91 | - | 0.0116
COc1ccc(CCNc2oc(COc3ccccc3Cl)nc2C#N)cc1OC | - | - | - | . | . | - | 0.0668
Cc1nc(SCC(=O)Nc2nc3ccccc3s2)c(C#N)c(C)c1C | - | - | - | - | - | - | .
CC(C)=NNc1nc2c(c(=O)[nH]c(=O)n2C)n1CCc1ccccc1 | - | - | . | - | -1.67 | - | -
CC(C)CCSc1nc2c(c(=O)[nH]c(=O)n2C)n1CCCc1ccccc1 | . | - | - | . | . | - | -
Cc1cccc(NC(=O)CSc2nnc(NC(=O)c3ccc(S(=O)(=O)N4CCOCC4)cc3)s2)c1C | - | - | - | - | - | - | -
Cc1ccc(-n2cccc2/C=C2/C(=N)N3C(=NC2=O)SN=C3S(C)(=O)=O)cc1Cl | - | - | - | - | . | - | -
COc1cccc(/C=N/NC(=O)c2cc3c(OC)cccc3[nH]2)c1OC | - | - | - | - | . | - | -
CC[C@@H]1CC=C[C@H]2[C@H]1C(=O)N(Cc1ccccc1)[C@H]2c1ccoc1 | - | . | . | . | . | . | .
Cc1nc2cc(F)ccc2n1C1CCN(C(=O)c2ccc(F)cc2F)CC1 | . | - | . | - | - | - | .
CC1CCN(CCOc2ccc(OCc3ccccc3)cc2)CC1 | - | - | - | - | - | - | .
COc1ccc2c(C)cc(SCC(=O)Nc3cccnc3Cl)nc2c1 | - | - | . | - | - | - | .
CCOC(=O)/C(=C/c1c(C)n(C)c2ccc([N+](=O)[O-])cc12)C(C)=O | - | - | - | - | -4.19 | - | 0.046
Oc1ccc2cc(Br)ccc2c1CN1CCCC1 | - | - | . | - | - | - | 0.0638
COc1cc(C)nc(NC(=O)COc2ccc(Cl)cc2C)n1 | - | - | - | - | . | - | ?
COc1ccc(CC(NC(C)=O)C(=O)NC2CCN(S(=O)(=O)c3ccccc3)CC2)cc1OC (stereo not drawn) | - | - | - | - | . | - | .
Cc1ccc(S(=O)(=O)NCC2CCC(C(=O)NCc3ccc4c(c3)OCO4)CC2)cc1 (stereo not drawn) | - | - | - | - | - | - | .
SMILES | Insulin prom up | ABCG2 inh | sdo1 growth | Autophagy mod | ROMK mod | ABCB1 block | ROMK retest
COc1ccc(C2(CNC(=O)c3ccc(OC)c([N+](=O)[O-])c3)CCCCC2)cc1OC | - | - | - | - | - | - | .
COC(=O)Nc1nc2ccc(-c3n[nH]c(=O)c4ccccc34)cc2[nH]1 | - | - | - | - | 2.8 | - | ?
COc1ccc(N2C(=O)CSC23C(=O)Nc2ccccc23)cc1OC (stereo not drawn) | - | - | - | - | . | - | -
Cc1ccc(C(=O)N2C(CC(=O)Nc3ccc(Cl)cc3)C(=O)NC3CCCCC32)cc1 (stereo not drawn) | - | - | . | - | . | - | 0.0674
Cc1nc2ccccn2c1-c1csc(NCc2ccco2)n1 | - | - | - | - | . | - | .
Cc1cc2c(cc1S(=O)(=O)N(C)c1ccccc1)NC(=O)CO2 | - | - | . | - | -4.99 | - | 0.0532
Cc1cc(NC(=O)/C=C/C(=O)N(CC(=O)NC2CCCC2)c2cccc3ccccc23)no1 | - | - | . | - | -3.99 | - | 0.0562
